Where a name gives a salt, the structure may show the parent alone. Read-outs that look alike come from different tables or passages of the source.
Key:
[1] = ref Wu et al. 2004; cited from earlier work
[2] = test system: micturition reflex contractions; assay type: in vivo, Sprague-Dawley rats; conditions: i.t.; for intercontraction interval (ICI): anaesthetized rats, mean ± SEM; for intercontraction interval (ICI), extent of prolongation over the dose range: across the doses tested
Outline: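 Urethane-anaesthetised (1.2 g/kg i.p.) adult female rats, 200–280 g, with an intrathecal catheter tip at L1 placed ≥1 d earlier. Ureters and urethral orifice ligated. Bladder saline-infused at 100 μl/min to micturition threshold, then 3–5 μl/min. After ≥10 min stable baseline, vehicle (saline or 5% DMSO/saline), then escalating i.t. doses (10 μl + 10 μl saline flush, ≥8 min apart). ICI from intravesical pressure; n = 5–15; repeated-measures ANOVA/Bonferroni.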

[3] = target: T1, hP2X2/3 (Homo sapiens, UniProt P56373+Q9UBL9); assay type: cell-based; conditions: αβmeATP or ATP-evoked calcium flux, 1321N1 cells, n = 15
T1 sequence (Q9UBL9 1-471): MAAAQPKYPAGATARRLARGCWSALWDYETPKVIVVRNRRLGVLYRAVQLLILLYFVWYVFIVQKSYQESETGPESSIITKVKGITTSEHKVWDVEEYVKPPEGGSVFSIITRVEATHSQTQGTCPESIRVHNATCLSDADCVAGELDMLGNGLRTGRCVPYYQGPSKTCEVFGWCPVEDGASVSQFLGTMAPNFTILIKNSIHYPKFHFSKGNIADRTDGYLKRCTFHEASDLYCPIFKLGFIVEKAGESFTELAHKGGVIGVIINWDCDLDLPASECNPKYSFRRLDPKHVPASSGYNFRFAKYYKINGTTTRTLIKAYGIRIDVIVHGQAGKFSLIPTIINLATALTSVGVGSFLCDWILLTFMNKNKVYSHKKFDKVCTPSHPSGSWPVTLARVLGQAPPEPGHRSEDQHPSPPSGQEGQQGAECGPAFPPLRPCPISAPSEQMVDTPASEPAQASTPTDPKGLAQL
T1 sequence (P56373 1-397): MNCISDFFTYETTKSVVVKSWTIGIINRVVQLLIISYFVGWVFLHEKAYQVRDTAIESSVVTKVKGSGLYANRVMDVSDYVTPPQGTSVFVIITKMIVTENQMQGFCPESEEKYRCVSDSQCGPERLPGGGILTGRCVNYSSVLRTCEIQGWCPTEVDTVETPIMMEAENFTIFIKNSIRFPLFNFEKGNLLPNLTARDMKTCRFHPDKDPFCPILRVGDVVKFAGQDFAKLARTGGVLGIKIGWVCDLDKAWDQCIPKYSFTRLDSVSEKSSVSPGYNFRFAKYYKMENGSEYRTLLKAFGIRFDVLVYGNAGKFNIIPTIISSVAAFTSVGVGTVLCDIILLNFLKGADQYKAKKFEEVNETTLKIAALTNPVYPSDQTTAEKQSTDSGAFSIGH
Outline: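 Cytosolic calcium flux was read in Fluo-3-loaded 1321N1 astrocytoma cells transfected with cloned human P2X2/3 receptors. Flux was evoked by αβmeATP or ATP, at an agonist level set per receptor subtype, with test compound present. Inhibition was expressed as pIC50 ± SEM from 15 determinations.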

[4] = test system: pERK-positive cells in L6 spinal cord; assay: spinal ERK activation; assay type: in vivo, Sprague-Dawley rats; conditions: 300 nmol, i.t., 10 min before 1% acetic acid intravesically; n = 4
Outline: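 Separate experiment in urethane-anaesthetised bladder-cannulated female rats: ≥1 h post-cannulation, i.t. test compound (300 nmol) or 5% DMSO; 10 min later, 700 μl 1% acetic acid intravesically for 2 min (sham: vehicle, no acid, 12 min). Perfusion-fixed (4% paraformaldehyde/picric acid); 20 μm L6 cryosections. Anti-phospho-p44/42 (Thr202/Tyr204) staining with tyramide amplification and FITC. Four rats/group, three sections each, blind counting; one-way ANOVA/Tukey.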

[5] = test system: 75 receptors, channels, enzymes, and transporters; assay: Cerep screen of 75 receptors, channels, enzymes and transporters; assay type: binding; conditions: 10 μM, 75 targets
[6] = test system: more than 100 kinases; assay: Ambit kinase screen; assay type: binding; conditions: 10 μM
[7] = test system: other P2X receptors; assay: calcium flux selectivity over other P2X receptors; assay type: cell-based; conditions: up to a concentration of 10 μM
Outline: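 Off-target P2X subtypes were tested in Fluo-3-loaded CHOK1 cells (recombinant human P2X1, human P2X4, rat P2X5 or human P2X7) and 1321N1 astrocytoma cells (cloned human P2X2). Intracellular calcium flux was evoked by αβmeATP or ATP, at a level varied by subtype, with test compound present. pIC50 was derived with n = 3 per receptor.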

[8] = test system: P2X2/3; conditions: ref Gever et al., 2006; Carter et al., 2009; cited from earlier work
[9] = test system: P2X3; conditions: ref Gever et al., 2006; Carter et al., 2009; cited from earlier work
[10] = test system: P2X1; conditions: ref Gever et al., 2006; Carter et al., 2009; cited from earlier work

Structure (SMILES)	intercontraction interval (ICI) ([2]; 10 nmol) [min]	intercontraction interval (ICI), extent of prolongation over the dose range [2]	pIC50 at P2X2/3 [8]	pIC50 at P2X3 [9]	intercontraction interval (ICI) ([2]; 1 nmol) [min]	further results
O=C(O)c1cc(C(=O)O)c(C(=O)N(Cc2cccc(Oc3ccccc3)c2)[C@H]2CCCc3ccccc32)cc1C(=O)O [A-317491]	–	–	–	–	–	CNS permeability [1]: negligible CNS permeability
C#Cc1cc(Oc2cnc(N)nc2N)c(C(C)C)cc1OC [AF-792]	–	–	–	–	–	intercontraction interval (ICI) ([2]; 100 nmol): 8.00 ± 1.67 min; intercontraction interval (ICI) ([2]; 300 nmol): 9.33 ± 2.50 min; pIC50 ± SEM [3]: 7.94 ± 0.08; number of pERK-positive cells in L6 spinal cord segment [4]: 43.0 ± 9.6 cells/ section; inhibition of radioligand binding or function [5]: little or no inhibition; inhibition of radioligand binding or function [6]: little or no inhibition; inhibition at other P2X receptors [7]: no inhibition
Cc1nc(N=Nc2ccc(S(=O)(=O)O)cc2S(=O)(=O)O)c(COP(=O)(O)O)c(C=O)c1O [PPADs, pyridoxal-phosphate-6-azophenyl-2′,4′,-disulphonic acid]	3.50 ± 1.15	more than 2 min	6	6	–	–
Nc1ncnc2c1ncn2[C@@H]1O[C@H](COP(=O)(O)OP(=O)(O)OP(=O)(O)O)[C@H]2OC3(O[C@H]21)C([N+](=O)[O-])=CC(=[N+]([O-])[O-])C=C3[N+](=O)[O-] (some centres unmarked) [TNP-ATP, 2′,3′-O-(2,4,6-trinitrophenyl) adenosine 5′-triphosphate monolithium trisodium salt]	4.28 ± 1.21	–	8.4	9	4.64 ± 1.30	pIC50 at P2X1 [10]: 8.22
Nc1ncnc2c1ncn2[C@@H]1O[C@H](COP(=O)(O)CP(=O)(O)OP(=O)(O)O)[C@@H](O)[C@H]1O [αβmeATP, α,β-methylene-ATP]	–	up to 10 min	–	–	8.45 ± 2.48	lowest significant dose for prolonging the ICI [2]: 1 nmol

Reference: PMC2882023 (The Journal of neuroscience : the official journal of the …, 2010)
